How the values were obtained:
Rattus norvegicus [1] = test: Distribution of Radioactivity in thymus of Fisher 344 Rats by intravenous administration of compound after 5 minutes expressed as dose/gram; format: ADME, organism-based; conditions: in vivo
Outline: (§1)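 Female Fischer 344 rats, 10-12 weeks old (170-200 g), food and water ad libitum; four rats per time point. About 6.3 μCi given in 0.05 mL saline (pH 7.4, filtered) by lateral tail vein under ether anesthesia. Tissues sampled at 5 min, 1 h, 4 h or 1 day. %ID/g computed from injectate standards; mean and range given.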

Rattus norvegicus [2] = test: Distribution of Radioactivity in stomach of Fisher 344 Rats by intravenous administration of compound after 1 hour expressed as dose/gram; format: ADME, organism-based; conditions: in vivo; outline: as §1
Mus musculus [3] = test: Distribution of Radioactivity in small intestine of CD-1 Mice by intravenous administration of compound after 1 day expressed as dose/gram; format: ADME, organism-based; conditions: in vivo, 24 h
Outline: (§2)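 Female CD-1 mice, 7 1/2 weeks old (25-29 g), fed and watered ad libitum. Agent given in physiological saline, pH adjusted to 7.4 and filtered, by lateral tail vein injection under ether anesthesia. Tissues collected at 5 min, 1 h, 4 h and 1 day. Injectate samples counted as standard; results as mean % injected dose/g with range.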

Mus musculus [4] = test: Distribution of Radioactivity in small intestine of CD-1 Mice by intravenous administration of compound after 4 hr expressed as dose/gram; format: ADME, organism-based; conditions: in vivo
Outline: (§3)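 Female CD-1 mice, 7 1/2 weeks old (25-29 g), fed and watered ad libitum. Radiotracer in physiological saline, pH 7.4, filtered, injected via lateral tail vein under ether anesthesia. Tissues taken at 5 min, 1 h, 4 h or 1 day. Percent injected dose per gram calculated against assayed samples of the injected solution; mean with range reported.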

Mus musculus [5] = test: Distribution of Radioactivity in adrenals of CD-1 Mice by intravenous administration of compound after 1 hr expressed as dose/gram; format: ADME, organism-based, Adrenal gland; conditions: in vivo; outline: as §2
Rattus norvegicus [6] = test: Distribution of Radioactivity in small intestine of Fisher 344 Rats by intravenous administration of compound after 4 hour expressed as dose/gram; format: ADME, organism-based; conditions: in vivo; outline: as §1
Rattus norvegicus [7] = test: Distribution of Radioactivity in blood of Fisher 344 Rats by intravenous administration of compound after 1 day expressed as dose/gram; format: ADME, organism-based; conditions: in vivo, 24 h
Outline: (§4)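 Female Fischer 344 rats, 10-12 weeks old (170-200 g), fed and watered ad libitum; four rats per time point. Each received ~6.3 μCi in 0.05 mL saline (pH 7.4, filtered), given by lateral tail vein under ether anesthesia. Tissues taken at 5 min, 1 h, 4 h and 1 day. Injectate standards used; values as mean % injected dose/g with range.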

Rattus norvegicus [8] = test: Distribution of Radioactivity in lungs of Fisher 344 Rats by intravenous administration of compound after 1 hour expressed as dose/gram; format: ADME, organism-based, Lung; conditions: in vivo; outline: as §4
Mus musculus [9] = test: Distribution of Radioactivity in blood of CD-1 Mice by intravenous administration of compound after 4 hour expressed as dose/gram; format: ADME, organism-based; conditions: in vivo; outline: as §2
Rattus norvegicus [10] = test: Distribution of Radioactivity in adrenals of Fisher 344 Rats by intravenous administration of compound after 4 hour expressed as dose/gram; format: ADME, organism-based, Adrenal gland; conditions: in vivo; outline: as §4
Mus musculus [11] = test: Distribution of Radioactivity in pancreas of CD-1 Mice by intravenous administration of compound after 1 day expressed as dose/gram; format: ADME, organism-based; conditions: in vivo, 24 h; outline: as §2
Rattus norvegicus [12] = test: Distribution of Radioactivity in blood of Fisher 344 Rats by intravenous administration of compound after 4 hour expressed as dose/gram; format: ADME, organism-based; conditions: in vivo; outline: as §4
Rattus norvegicus [13] = test: Distribution of Radioactivity in pancreas of Fisher 344 Rats by intravenous administration of compound after 1 day expressed as dose/gram; format: ADME, organism-based; conditions: in vivo, 24 h; outline: as §4
Rattus norvegicus [14] = test: Distribution of Radioactivity in pancreas of Fisher 344 Rats by intravenous administration of compound after 4 hour expressed as dose/gram; format: ADME, organism-based; conditions: in vivo; outline: as §4
Mus musculus [15] = test: Distribution of Radioactivity in stomach of CD-1 Mice by intravenous administration of compound after 5 minutes expressed as dose/gram; format: ADME, organism-based; conditions: in vivo; outline: as §3
Rattus norvegicus [16] = test: Distribution of Radioactivity in thymus of Fisher 344 Rats by intravenous administration of compound after 4 hour expressed as dose/gram; format: ADME, organism-based; conditions: in vivo; outline: as §1
Mus musculus [17] = test: Distribution of Radioactivity in adrenals of CD-1 Mice by intravenous administration of compound after 4 hr expressed as dose/gram; format: ADME, organism-based, Adrenal gland; conditions: in vivo; outline: as §2
Mus musculus [18] = test: Distribution of Radioactivity in blood of CD-1 Mice by intravenous administration of compound after 1 day expressed as dose/gram; format: ADME, organism-based; conditions: in vivo, 24 h; outline: as §2
Rattus norvegicus [19] = test: Distribution of Radioactivity in kidneys of Fisher 344 Rats by intravenous administration of compound after 1 hour expressed as dose/gram; format: ADME, organism-based, Kidney; conditions: in vivo; outline: as §4
Rattus norvegicus [20] = test: Distribution of Radioactivity in kidneys of Fisher 344 Rats by intravenous administration of compound after 4 hour expressed as dose/gram; format: ADME, organism-based, Kidney; conditions: in vivo; outline: as §4
Mus musculus [21] = test: Distribution of Radioactivity in adrenals of CD-1 Mice by intravenous administration of compound after 1 day expressed as dose/gram; format: ADME, organism-based, Adrenal gland; conditions: in vivo, 24 h; outline: as §2
Mus musculus [22] = test: Distribution of Radioactivity in kidneys of CD-1 Mice by intravenous administration of compound after 1 hr expressed as dose/gram; format: ADME, organism-based, Kidney; conditions: in vivo; outline: as §2
Mus musculus [23] = test: Distribution of Radioactivity in thymus of CD-1 Mice by intravenous administration of compound after 1 hr expressed as dose/gram; format: ADME, organism-based; conditions: in vivo; outline: as §3
Mus musculus [24] = test: Distribution of Radioactivity in small intestine of CD-1 Mice by intravenous administration of compound after 5 minutes expressed as dose/gram; format: ADME, organism-based; conditions: in vivo; outline: as §3
Mus musculus [25] = test: Distribution of Radioactivity in stomach of CD-1 Mice by intravenous administration of compound after 1 hr expressed as dose/gram; format: ADME, organism-based; conditions: in vivo; outline: as §3
Mus musculus [26] = test: Distribution of Radioactivity in adrenals of CD-1 Mice by intravenous administration of compound after 5 minutes expressed as dose/gram; format: ADME, organism-based, Adrenal gland; conditions: in vivo; outline: as §2
Rattus norvegicus [27] = test: Distribution of Radioactivity in lungs of Fisher 344 Rats by intravenous administration of compound after 1 day expressed as dose/gram; format: ADME, organism-based, Lung; conditions: in vivo, 24 h; outline: as §4
Rattus norvegicus [28] = test: Distribution of Radioactivity in adrenals of Fisher 344 Rats by intravenous administration of compound after 1 hour expressed as dose/gram; format: ADME, organism-based, Adrenal gland; conditions: in vivo; outline: as §4
Rattus norvegicus [29] = test: Distribution of Radioactivity in pancreas of Fisher 344 Rats by intravenous administration of compound after 1 hour expressed as dose/gram; format: ADME, organism-based; conditions: in vivo; outline: as §4
Mus musculus [30] = test: Distribution of Radioactivity in stomach of CD-1 Mice by intravenous administration of compound after 1 day expressed as dose/gram; format: ADME, organism-based; conditions: in vivo, 24 h; outline: as §3
Mus musculus [31] = test: Distribution of Radioactivity in spleen of CD-1 Mice by intravenous administration of compound after 4 hr expressed as dose/gram; format: ADME, organism-based; conditions: in vivo; outline: as §3
Mus musculus [32] = test: Distribution of Radioactivity in lungs of CD-1 Mice by intravenous administration of compound after 5 minutes expressed as dose/gram; format: ADME, organism-based, Lung; conditions: in vivo; outline: as §2
Rattus norvegicus [33] = test: Distribution of Radioactivity in small intestine of Fisher 344 Rats by intravenous administration of compound after 1 hour expressed as dose/gram; format: ADME, organism-based; conditions: in vivo; outline: as §1
Mus musculus [34] = test: Distribution of Radioactivity in spleen of CD-1 Mice by intravenous administration of compound after 1 hr expressed as dose/gram; format: ADME, organism-based; conditions: in vivo; outline: as §3
Mus musculus [35] = test: Distribution of Radioactivity in lungs of CD-1 Mice by intravenous administration of compound after 1 day expressed as dose/gram; format: ADME, organism-based, Lung; conditions: in vivo, 24 h; outline: as §2
Rattus norvegicus [36] = test: Distribution of Radioactivity in stomach of Fisher 344 Rats by intravenous administration of compound after 4 hour expressed as dose/gram; format: ADME, organism-based; conditions: in vivo; outline: as §1
Mus musculus [37] = test: Distribution of Radioactivity in small intestine of CD-1 Mice by intravenous administration of compound after 1 hr expressed as dose/gram; format: ADME, organism-based; conditions: in vivo; outline: as §2
Rattus norvegicus [38] = test: Distribution of Radioactivity in adrenals of Fisher 344 Rats by intravenous administration of compound after 5 minutes expressed as dose/gram; format: ADME, organism-based, Adrenal gland; conditions: in vivo; outline: as §4
Rattus norvegicus [39] = test: Distribution of Radioactivity in spleen of Fisher 344 Rats by intravenous administration of compound after 1 hour expressed as dose/gram; format: ADME, organism-based; conditions: in vivo; outline: as §1
Rattus norvegicus [40] = test: Distribution of Radioactivity in stomach of Fisher 344 Rats by intravenous administration of compound after 1 day expressed as dose/gram; format: ADME, organism-based; conditions: in vivo, 24 h; outline: as §1

Substance beta-[103,106Ru]Ruthenocenylalanine has an Injected (Rattus norvegicus [1]) of 0.335%, an Injected (Rattus norvegicus [2]) of 0.081% and an Injected (Mus musculus [3]) of 0.059%. For the same substance, the Injected (Mus musculus [4]) was 0.367%, the Injected (Mus musculus [5]) was 1.054% and the Injected (Rattus norvegicus [6]) was 0.218%. It also gave an Injected (Rattus norvegicus [7]) of 0.051%, an Injected (Rattus norvegicus [8]) of 0.424% and an Injected (Mus musculus [9]) of 0.22%. It also gave an Injected (Rattus norvegicus [10]) of 0.047%, an Injected (Mus musculus [11]) of 0.067% and an Injected (Rattus norvegicus [12]) of 0.134%. It also gave an Injected (Rattus norvegicus [13]) of 0.035%, an Injected (Rattus norvegicus [14]) of 0.044% and an Injected (Mus musculus [15]) of 0.987%. The Injected (Rattus norvegicus [16]) was 0.035%, the Injected (Mus musculus [17]) was 0.786% and the Injected (Mus musculus [18]) was 0.086%. The Injected (Rattus norvegicus [19]) was 2.717%, the Injected (Rattus norvegicus [20]) was 1.148% and the Injected (Mus musculus [21]) was 0.556%. The Injected (Mus musculus [22]) was 4.59%, the Injected (Mus musculus [23]) was 0.35% and the Injected (Mus musculus [24]) was 1.739%. For the same substance, the Injected (Mus musculus [25]) was 0.326%, the Injected (Mus musculus [26]) was 6.85% and the Injected (Rattus norvegicus [27]) was 0.065%. For the same substance, the Injected (Rattus norvegicus [28]) was 0.141%, the Injected (Rattus norvegicus [29]) was 0.299% and the Injected (Mus musculus [30]) was 0.032%. It also gave an Injected (Mus musculus [31]) of 0.206%, an Injected (Mus musculus [32]) of 3.603% and an Injected (Rattus norvegicus [33]) of 1.421%. The Injected (Mus musculus [34]) was 0.384%, the Injected (Mus musculus [35]) was 0.252% and the Injected (Rattus norvegicus [36]) was 0.028%. It also gave an Injected (Mus musculus [37]) of 2.641%, an Injected (Rattus norvegicus [38]) of 0.275% and an Injected (Rattus norvegicus [39]) of 0.14%. For the same substance, the Injected (Rattus norvegicus [40]) was 0.023%.

Reference: ChEMBL document CHEMBL1122792, “Synthesis and biological evaluation of radiolabeled beta-ruthenocenylalanine” (J Med Chem, 1984)
